Values after ≈ are worked out from the molar mass of the structure shown. Active and inactive are the calls of the source. No cut-off for these calls is given here.
What was measured:
[1] = system: NCI-H322M; assay: Growth inhibition of human NCI-H322M cells at 10 uM incubated for 48 hrs by sulforhodamine B assay; type: functional, cell-based
In short: (§1)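 NCI 60-line panel, single 10 μM dose. Cells were grown in RPMI-1640 with 5% FBS and 2 mM L-glutamine and pre-incubated 24 h before compound addition (DMSO stock). Exposure was 48 h at 37 °C, 5% CO2. Cells were fixed with cold TCA (10% final), stained with 0.4% SRB, bound dye dissolved in 10 mM Tris base, A515 read. Growth was taken relative to time-zero and untreated control plates.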

[2] = system: CCRF-CEM; assay: Growth inhibition of human CCRF-CEM cells at 10 uM incubated for 48 hrs by sulforhodamine B assay; type: functional, cell-based
In short: (§2)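 NCI 60-cell-line screen at a single 10 µM dose. Cells in RPMI-1640 with 5% FBS and 2 mM L-glutamine, pre-incubated 24 h, then treated for 48 h at 37 °C. TCA fixation, sulforhodamine B staining, absorbance at 515 nm. Percentage growth calculated against time-zero and untreated controls.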

[3] = system: Staphylococcus aureus; assay: Antibacterial activity against methicillin-resistant Staphylococcus aureus ATCC 43300 after 24 hrs by resazurin dye based microdilution assay; type: functional; settings: ATCC 43300, 24 h
In short: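 Broth microdilution in Mueller Hinton broth, inoculum 5 × 10^5 – 8 × 10^5. Compound stocks diluted in MHB with 5% DMSO and 0.1% Tween 80. Incubation 24 h at 35-37 °C. MIC is the lowest concentration with visible growth inhibition and/or by resazurin (1 mg/mL) read-out. Gentamicin as control. Run in duplicate, replicated at least three times.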

[4] = system: DU-145; assay: Growth inhibition of human DU145 cells at 10 uM incubated for 48 hrs by sulforhodamine B assay; type: functional, cell-based; in short: as §2
[5] = system: Plasmodium falciparum; assay: Antiplasmodial activity against chloroquine-sensitive Plasmodium falciparum 3D7 assessed as reduction in parasitic LDH activity after 48 hrs by Malstat reagent based […] method; type: functional; settings: 3D7, 48 h
In short: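 Unsynchronized P. falciparum 3D7 at 0.5% parasitemia and 1% hematocrit in RPMI with 3% Albumax II. Exposed to 100, 25, 6.25 and 1.56 µg/mL for 48 h at 37 °C under 90% N2/5% CO2/5% O2. After three freeze-thaw cycles, LDH measured with Malstat and NBT/PES, 1 h in the dark, read at 650 nm. IC50 by Probit; triplicate, ≥2 experiments.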

[6] = system: KM12; assay: Growth inhibition of human KM12 cells at 10 uM incubated for 48 hrs by sulforhodamine B assay; type: functional, cell-based; in short: as §1
[7] = system: HCC 2998; assay: Growth inhibition of human HCC2998 cells at 10 uM incubated for 48 hrs by sulforhodamine B assay; type: functional, cell-based; in short: as §2
[8] = system: Cryptococcus neoformans; assay: Growth inhibition of Cryptococcus neoformans ATCC 32264 at 3.4 ug/ml incubated for 48 hrs under dark condition by broth microdilution method relative to control; type: functional; settings: ATCC 32264, 48 h, read-out: GI
[9] = system: Trypanosoma cruzi; assay: Antitrypanosomal activity against Trypanosoma cruzi Tulahuen intracellular amastigote harboring LacZ infected in human U937 cells after 72 hrs by CPRG/Nonidet reagent based spectrophotometric method; type: functional, cell-based; settings: U-937, 72 h
In short: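 U-937 cells at 2.5 × 10^5 cells/mL in RPMI-1640 with 10% serum and 0.1 µg/mL PMA were infected with β-galactosidase-transfected Tulahuen epimastigotes at 5 parasites per cell. Infected cells were exposed to 50, 12.5, 3.125 and 0.78 µg/mL for 72 h. CPRG (100 uM) and 0.1% Nonidet P-40 were added for 3 h, read at 570 nm. EC50 by Probit. Triplicate, at least two experiments; benznidazole as reference.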

[10] = system: SNB-75; assay: Growth inhibition of human SNB75 cells at 10 uM incubated for 48 hrs by sulforhodamine B assay; type: functional, cell-based
In short: (§3)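 NCI-60 single-dose screen at 10 µM for 48 h. Cells were grown in RPMI-1640 with 5% FBS and 2 mM L-glutamine and preincubated 24 h before compound. Time-zero plates were TCA-fixed at compound addition. After exposure, cells were TCA-fixed, stained with SRB and read at 515 nm. Percentage growth was calculated against time-zero and untreated-control absorbances.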

[11] = system: Cryptococcus neoformans; assay: Growth inhibition of Cryptococcus neoformans ATCC 32264 at 125 ug/ml incubated for 48 hrs under dark condition by broth microdilution method relative to control; type: functional; settings: ATCC 32264, 48 h, read-out: GI
In short: (§4)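 CLSI M27-A3 broth microdilution in RPMI-1640, DMSO ≤1%. Inoculum 1-5 × 10^3 CFU/mL. Incubated 48 h at 30 °C, dark. % inhibition = 100 − (OD405 test − sterility control)/(OD405 growth control − sterility control), with growth and sterility control wells. Triplicate.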

[12] = system: MCF7; assay: Growth inhibition of human MCF7 cells at 10 uM incubated for 48 hrs by sulforhodamine B assay; type: functional, cell-based; in short: as §1
[13] = system: A549; assay: Growth inhibition of human A549/ATCC cells at 10 uM incubated for 48 hrs by sulforhodamine B assay; type: functional, cell-based; in short: as §2
[14] = system: TK-10; assay: Growth inhibition of human TK10 cells at 10 uM incubated for 48 hrs by sulforhodamine B assay; type: functional, cell-based; in short: as §3
[15] = system: UO-31; assay: Growth inhibition of human UO31 cells at 10 uM incubated for 48 hrs by sulforhodamine B assay; type: functional, cell-based; in short: as §3
[16] = system: Candida albicans; assay: Growth inhibition of Candida albicans ATCC 10231 at 3.4 ug/ml incubated for 48 hrs under dark condition by broth microdilution method relative to control; type: functional; settings: ATCC 10231, 48 h, read-out: GI
[17] = system: OVCAR-8; assay: Growth inhibition of human OVCAR8 cells at 10 uM incubated for 48 hrs by sulforhodamine B assay; type: functional, cell-based; in short: as §1
[18] = system: Candida albicans; assay: Growth inhibition of Candida albicans ATCC 10231 at 15.62 ug/ml incubated for 48 hrs under dark condition by broth microdilution method relative to control; type: functional; settings: ATCC 10231, 48 h, read-out: GI; in short: as §4
[19] = system: NCI-H23; assay: Growth inhibition of human NCI-H23 cells at 10 uM incubated for 48 hrs by sulforhodamine B assay; type: functional, cell-based; in short: as §1
[20] = system: Candida albicans; assay: Growth inhibition of Candida albicans ATCC 10231 at 7.8 ug/ml incubated for 48 hrs under dark condition by broth microdilution method relative to control; type: functional; settings: ATCC 10231, 48 h, read-out: GI; in short: as §4
[21] = system: U-937; assay: Cytotoxicity against human U937 cells after 72 hrs by MTT assay; type: cell-based; settings: u-937, 72 h
In short: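 Exponentially growing U-937 at 1 × 10^5 cells/mL in RPMI-1640 with 10% FBS were exposed to 200, 50, 12.5 and 3.125 µg/mL for 72 h at 37 °C, 5% CO2. MTT for 3 h, stopped with isopropanol/SDS, formazan read at 570 nm, blank-corrected. LC50 by Probit from % viability against untreated cells. Triplicate, at least two independent experiments.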

[22] = system: OVCAR-5; assay: Growth inhibition of human OVCAR5 cells at 10 uM incubated for 48 hrs by sulforhodamine B assay; type: functional, cell-based; in short: as §1
[23] = system: ACHN; assay: Growth inhibition of human ACHN cells at 10 uM incubated for 48 hrs by sulforhodamine B assay; type: functional, cell-based; in short: as §2
[24] = system: MDA-MB-231; assay: Growth inhibition of human MDA-MB-231 cells at 10 uM incubated for 48 hrs by sulforhodamine B assay; type: functional, cell-based; in short: as §1
[25] = system: NCI/ADR-RES; assay: Growth inhibition of human NCI/ADR-RES cells at 10 uM incubated for 48 hrs by sulforhodamine B assay; type: functional, cell-based; in short: as §1

| Structure (SMILES) | growth inhibition (GI) [1] | growth inhibition (GI) [2] | MIC [3] [µg/mL] | growth inhibition (GI) [4] | EC50 [5] [µg/mL] | growth inhibition (GI) [6] | growth inhibition (GI) [7] | inhibition of growth at 3.4 µg/mL [8] [%] | EC50 [9] [µg/mL] | growth inhibition (GI) [10] | inhibition of growth at 125 µg/mL [11] [%] | growth inhibition (GI) [12] | growth inhibition (GI) [13] | growth inhibition (GI) [14] | growth inhibition (GI) [15] | inhibition of growth at 3.4 µg/mL [16] [%] | growth inhibition (GI) [17] | inhibition of growth at 15.62 µg/mL [18] [%] | growth inhibition (GI) [19] | inhibition of growth at 7.8 µg/mL [20] [%] | also measured |
| --- | --- | --- | --- | --- | --- | --- | --- | --- | --- | --- | --- | --- | --- | --- | --- | --- | --- | --- | --- | --- | --- |
| COc1cc(C2=NN(c3ccc(Cl)cc3)C(c3cccc(Nc4ccnc5cc(Cl)ccc45)c3)C2)cc(OC)c1OC (stereo not given) | inactive | inactive | > 1000 | inactive | 44.6 (≈ 74.3 µM) | inactive | inactive | 8.08 | 22.6 (≈ 37.7 µM) | inactive | 17.1 | inactive | inactive | inactive | inactive | 2.27 | inactive | 8.02 | inactive | 4.21 | LC50 [21]: > 200 µg/mL; growth inhibition (GI) [22]: inactive; growth inhibition (GI) [23]: inactive; growth inhibition (GI) [24]: inactive; growth inhibition (GI) [25]: inactive |
| COc1ccc(C2=NN(c3ccc(Cl)cc3)C(c3cccc(Nc4ccnc5cc(Cl)ccc45)c3)C2)cc1 (stereo not given) | inactive | inactive | > 1000 | inactive | 44.6 (≈ 82.6 µM) | inactive | inactive | 7.99 | 44.6 (≈ 82.6 µM) | inactive | 26.7 | inactive | inactive | inactive | inactive | 0 | inactive | 0 | inactive | 0 | LC50 [21]: > 200 µg/mL; growth inhibition (GI) [22]: inactive; growth inhibition (GI) [23]: inactive; growth inhibition (GI) [24]: inactive; growth inhibition (GI) [25]: inactive |
| COc1ccc(C(=O)/C=C/c2cccc(Nc3ccnc4cc(Cl)ccc34)c2)cc1 | Active | Active | > 1000 | Active | 10.5 (≈ 25.4 µM) | Active | Active | 0 | 3.29 (≈ 7.93 µM) | Active | 34.4 | Active | Active | Active | Active | 5.88 | Active | 26.8 | Active | 12.5 | LC50 [21]: 8.1 µg/mL (≈ 19.5 µM); growth inhibition (GI) [22]: Active; growth inhibition (GI) [23]: Active; growth inhibition (GI) [24]: Active; growth inhibition (GI) [25]: Active |
| Clc1ccc(C2=NN(c3ccccc3)C(c3cccc(Nc4ccnc5cc(Cl)ccc45)c3)C2)cc1 (stereo not given) | inactive | inactive | > 1000 | inactive | 11.7 (≈ 23 µM) | inactive | inactive | 0 | 16.2 (≈ 31.8 µM) | inactive | 14.6 | inactive | inactive | inactive | inactive | 0 | inactive | 4.29 | inactive | 3.8 | LC50 [21]: > 200 µg/mL; growth inhibition (GI) [22]: inactive; growth inhibition (GI) [23]: inactive; growth inhibition (GI) [24]: inactive; growth inhibition (GI) [25]: inactive |
| COc1cc(C(=O)/C=C/c2cccc(Nc3ccnc4cc(Cl)ccc34)c2)cc(OC)c1OC | Active | Active | > 1000 | Active | 14.1 (≈ 29.7 µM) | Active | Active | 0 | 1.09 (≈ 2.3 µM) | Active | 6.74 | Active | Active | Active | Active | 1.24 | Active | 4.77 | Active | 2.51 | LC50 [21]: 0.9 µg/mL (≈ 1.89 µM); growth inhibition (GI) [22]: Active; growth inhibition (GI) [23]: Active; growth inhibition (GI) [24]: Active; growth inhibition (GI) [25]: Active |

From ChEMBL document CHEMBL4038284, “Synthesis of novel quinoline-based 4,5-dihydro-1H-pyrazoles as potential anticancer, antifungal, antibacterial and antiprotozoal agents” (Eur J Med Chem, 2017)
